Measurements published in the RNAGym collection of RNA variant scans (doi:10.1126/science.aae0568).
Fewer inactive variants are shown than the library holds.

B1: tRNA (parent)
chain: GUUCCGUUGGCGUAAUGGUAACGCGUCUCCCUCCUAAGGAGAAGACUGCGGGUUCGAGUCCCGUACGGAACG

Variants of: B1
Assay: yeast fitness relative to wild type (ratio to wild type); higher = fitter; tRNA-Arg(CCU), competitive growth, 37 C, YPD
In short: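 Amplicons of the tRNA-Arg(CCU) gene were sequenced, 100-nucleotide paired-end, from the start population and from each end population of a pooled yeast competition. The competition, in six parallel replicates, lasted 24 hours in YPD at 37°C. Fitness relative to wild type was calculated from changes in genotype frequencies. Genotypes had to have ≥ 100 starting reads, and estimates < 0.5 were set to 0.5.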

Variant	yeast fitness
C4U U32A G52C C55U C66U	≤ 0.5
C4U U47A	0.86
C4U U47G	0.616
C4U U47C	1.06
C4U U28G C49A C62G	≤ 0.5
C4U G38A G58C C66U	≤ 0.5
C4U G18A G23C C24G	0.518
C4U G44A	1.05
C4U G44C	1.01
C4U U7G A37G	0.536
C4U U28G C60A	0.503
C4U U26C C27U	0.678
C4U G18A G23C C24G C46G C66G	≤ 0.5
C5A A14U G52A	0.603
C4U U8C A40U G50C	≤ 0.5
C5A A20U C27A A42G A43G A57C G67C	0.565
C4U G23A C33G C49A U54G A65G	≤ 0.5
C4U U47C C66U	0.766
C4U G52C G67C	≤ 0.5
C4U G12A C24A G67C	≤ 0.5
C4U G12A C24A C61U	0.609
C5A A20G C24U G38C G56C	≤ 0.5
C4U U13C C66U A70C	0.618
C4U U59C	0.853

Variant	yeast fitness
C4U G41C C60G	≤ 0.5
C4U U7A A36U A45U A57G A70G	≤ 0.5
C5A A15C G67U	0.526
C4U G12A G48C	0.648
C5A A20G U26A A40G G58C G67U	≤ 0.5
C4U U26C	1.04
C4U G39C U54C	≤ 0.5
C5A A14C G68A	≤ 0.5
C5A A15C C30A A42U C55U C66A	≤ 0.5
C5A A15U C31G G39A G58A	≤ 0.5
C4U G18A C22U A40C G68C	0.591
C4U U19A C31G A65C C66U	≤ 0.5
C5A A20G A65U	≤ 0.5
C5A A14G C22G C62G	≤ 0.5
C4U U16A A40U	0.666
C4U G10C G48C G56C	≤ 0.5
C4U U16C C24U	0.675
C4U G51C	0.637
C4U G51A	0.942
C4U U16A A20U U28C U35C G39C A42C G48A	≤ 0.5
C4U U47C G52C C61A	≤ 0.5
C4U G18C G68C	0.535
C4U G18C A57U C62U U64A G68C	≤ 0.5
C4U U26G G38U	0.508

Variant	yeast fitness
C4U G52C U59C	≤ 0.5
C4U G25A G48C	0.62
C5A A20C A36C A45C	≤ 0.5
C4U U19C C31A G41C	0.53
C4U G44C C55G A69U	≤ 0.5
C4U U35C A36G G44C	0.708
C4U U32A G58C	0.592
C5A A15U A21U C66U G67U A70G	≤ 0.5
C5A A15G C33U G44C	≤ 0.5
C4U U32C	0.944
C4U U8G A15U C62U	≤ 0.5
C4U G38C G41A C61G	0.707
C4U U8C C11A G12A U28C G44C	≤ 0.5
C5A A14G C24A	0.565
C5A A14G C22G C27U A37U	≤ 0.5
C4U G52A C55U U64C	≤ 0.5
C4U G18C C49U C61A	≤ 0.5
C5A A14G A20U A37C C49A C66A	≤ 0.5
C5A A15G C34U A40C G56A G63A	≤ 0.5
C4U U13G C49A C55U C60U C61U	≤ 0.5
C4U U35C A42G	0.581
C4U U16A A37U C55G	≤ 0.5
C4U U7A U8A	≤ 0.5
C4U U8C C29U A43U	≤ 0.5

Variant	yeast fitness
C4U U26G G44A	0.591
C5A A14U A21C A43C	0.595
C5A A20U A70G	≤ 0.5
C4U G18C A45U C49U	≤ 0.5
C5A A15C C62U	≤ 0.5
C4U U26G C62G A70U	≤ 0.5
C4U G52A C60A	0.823
C4U G12C C27U	0.535
C4U G48A	0.857
C4U G48C	0.951
C4U G52A A70C	0.646
C4U G12A C27G C34A C49A C60G C61U	0.522
C4U G67A A69U	0.684
C4U G56C	0.655
C4U G18A G39C G58C G67A	≤ 0.5
C4U G23C U26G A36C A37U A42C A45U C60U C66U A70G	0.634
C5A A15U C24G	≤ 0.5
C4U G39A	0.982
C4U G39C	0.829
C4U U35A G44C	0.58
C4U G12C U64C	0.696
C5A A14C C29A G41C	0.683
C4U G25A G48C A57U	≤ 0.5
C4U U8A U13C C46A	0.619

Variant	yeast fitness
C4U G44A C46U A69C	0.829
C5A A20C A36G	0.626
C4U U19A C30G A36C C66A G68C	≤ 0.5
C4U G23A U26C	≤ 0.5
C4U G25A A36G	0.641
C4U U32A U64G	≤ 0.5
C4U G25C C30G C55A	0.561
C4U U28G G38A A43G C46A C49U	0.608
C4U U16C A42G G58A	0.552
C4U G56C A65U	≤ 0.5
C4U G41C G51C G58C	≤ 0.5
C4U G12A C62G	0.53
C4U U7G C34G G48C C61U	≤ 0.5
C4U U13C C24U C49U	≤ 0.5
C5A	0.995
C5A A20C C22A C24U C31U	0.685
C4U G23A	0.783
C5A A15U A21U	0.56
C5A A20G U26C A40C	≤ 0.5
C4U U13C C29G G38C	≤ 0.5
C4U U7A U54G	≤ 0.5
C5A A14C	0.603
C5A A15C U16A C31G C34U A69U	≤ 0.5
C4U U59C A69C	0.772

Variant	yeast fitness
C5A A14G C24A A43G G63U	≤ 0.5
C4U G52A U59A	0.592
C5A A15U G38C G39A A43C C60G A65C	≤ 0.5
C4U U54C C62U	0.578
C4U U26C A36C U64A A70C	≤ 0.5
C4U U26A A69U	0.641
C4U U7A U8A A40U C61U	≤ 0.5
C4U G48A C60G	≤ 0.5
C4U G12C U28G U32C C62G	≤ 0.5
C4U U7C	1.08
C4U U7C C24G C34A A45C G56A C61A A65C A69C A70G	≤ 0.5
C4U G10C C60G G67A	≤ 0.5
C4U U13A A14U C29U A37G G67A	≤ 0.5
C4U U16C	1.02
C4U U16A	0.993
C4U U16G	1.05
C5A A14G G17C C29A C33G C34U A36U	0.648
C4U U13A A14U U32A G58C	≤ 0.5
C4U G52A	0.727
C4U G41C C66A	≤ 0.5
C4U U35C G50A C66A	0.689
C4U G56A C60U	≤ 0.5
C5A A15U A21U U32C	≤ 0.5
C4U G12A A20G C22U C55U	0.606

Variant	yeast fitness
C4U U26A A37C A42C C49U G56A	≤ 0.5
C4U U19A A37G G44C A57U G68C	≤ 0.5
C4U G63A C66U	0.792
C4U G18A A21C A65C	≤ 0.5
C4U U64A A70U	0.66
C5A A20C C22A A36C C61U	0.531
C4U G17C	0.709
C4U U53C	0.869
C4U G12C U64C A70U	≤ 0.5
C4U G58C	1.02
C4U G58A	0.838
C4U G10C G23A G52A G58A	≤ 0.5
C4U U19C C31A G41C C55A	≤ 0.5
C5A A20C C24A	0.575
C4U G17A A37U U59C	≤ 0.5
C4U U16A A20G C49U C66U	≤ 0.5
C5A A20U A65G	0.591
C4U G10C U35C G41A C49U	≤ 0.5
C4U U7C G10A A14U C27G A36G	0.505
C4U U7G C34G C55U	0.563
C4U U7A C33G A42C	≤ 0.5
C4U U28C G38C C61U	≤ 0.5
C4U G39C G48C C62G	0.549
